Test results published in ChEMBL document CHEMBL1275484, “Rifampin and rifaximin resistance in clinical isolates of Clostridium difficile” (Antimicrob Agents Chemother, 2008).
Converted amounts (≈) assume the structure as drawn.

Experiments:
Format in all cases: functional
Clostridioides difficile [1] = experiment: Antimicrobial activity against Clostridium difficile isolate 41 by agar dilution method
Summary of the method: (§1)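 CLSI reference agar dilution method for anaerobes, with endpoints read per guideline M11-A7. Rifaximin was dissolved in methanol, diluted in 0.1 M phosphate buffer (pH 7.4) with 0.45% SDS, and tested at 0.0009–256 μg/ml. Rifampin was dissolved in methanol, diluted in water, and tested at 0.00001–256 μg/ml. C. difficile ATCC […] served as control. Isolates were typed by HindIII REA.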

Clostridioides difficile [2] = experiment: Antimicrobial activity against Clostridium difficile isolate 49 by agar dilution method; summary of the method: as §1
Clostridioides difficile [3] = experiment: Antimicrobial activity against Clostridium difficile isolate 53 by agar dilution method; summary of the method: as §1
Clostridioides difficile [4] = experiment: Antimicrobial activity against Clostridium difficile isolate 62 by agar dilution method
Summary of the method: (§2)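 CLSI reference agar dilution for anaerobes, with endpoints read per guideline M11-A7. Rifaximin was dissolved in methanol, diluted in 0.1 M phosphate buffer pH 7.4 with 0.45% SDS, and tested at 0.0009–256 μg/ml. Rifampin was dissolved in methanol, diluted in water, and tested at 0.00001–256 μg/ml. Control strain: C. difficile ATCC […]. Isolates were typed by HindIII REA.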

Clostridioides difficile [5] = experiment: Antimicrobial activity against Clostridium difficile isolate 63 by agar dilution method; summary of the method: as §2
Clostridioides difficile [6] = experiment: Antimicrobial activity against rifaximin-resistant Clostridium difficile isolate 66 expressing RpoB D492N and R505K mutants by agar dilution method
Summary of the method: (§3)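 MICs were found by the CLSI reference agar dilution method for anaerobes, with endpoints read per M11-A7 and C. difficile […] as control. Rifaximin was dissolved in methanol, diluted in 0.1 M phosphate buffer pH 7.4 with 0.45% SDS, and tested at 0.0009–256 μg/ml. Rifampin was dissolved in methanol, diluted in water, and tested at 0.00001–256 μg/ml.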

Clostridioides difficile [7] = experiment: Antimicrobial activity against rifaximin-resistant Clostridium difficile isolate 67 expressing RpoB H502N and R505K mutants by agar dilution method; summary of the method: as §3
Clostridioides difficile [8] = experiment: Antimicrobial activity against rifaximin-resistant Clostridium difficile isolate 68 expressing RpoB H502Y mutant by agar dilution method; summary of the method: as §3
Clostridioides difficile [9] = experiment: Antimicrobial activity against Clostridium difficile isolate 70 by agar dilution method; summary of the method: as §2
Clostridioides difficile [10] = experiment: Antimicrobial activity against Clostridium difficile isolate 73 by agar dilution method; summary of the method: as §2
Clostridioides difficile [11] = experiment: Antimicrobial activity against Clostridium difficile isolate 77 by agar dilution method; summary of the method: as §2
Clostridioides difficile [12] = experiment: Antimicrobial activity against Clostridium difficile isolate 80 by agar dilution method; summary of the method: as §2
Clostridioides difficile [13] = experiment: Antimicrobial activity against Clostridium difficile isolate 5 by Etest
Summary of the method: (§4)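 Rifampin Etest strips were run on brucella blood agar following the manufacturer's instructions to give an MIC. Clinical isolates were typed by HindIII REA.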

Clostridioides difficile [14] = experiment: Antimicrobial activity against Clostridium difficile isolate 6 by Etest; summary of the method: as §4
Clostridioides difficile [15] = experiment: Antimicrobial activity against Clostridium difficile isolate 8 by Etest
Summary of the method: (§5)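 Rifampin MIC by Etest on brucella blood agar, run per the strip manufacturer's instructions, against clinical isolates typed by HindIII REA.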

Clostridioides difficile [16] = experiment: Antimicrobial activity against Clostridium difficile isolate 9 by Etest; summary of the method: as §5
Clostridioides difficile [17] = experiment: Antimicrobial activity against Clostridium difficile isolate 11 by Etest
Summary of the method: (§6)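 Rifampin MIC by Etest strip on brucella blood agar, run per the strip maker's instructions. Isolates were HindIII REA-typed clinical C. difficile.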

Clostridioides difficile [18] = experiment: Antimicrobial activity against rifaximin-resistant Clostridium difficile isolate 18 expressing RpoB R505K mutant by Etest
Summary of the method: (§7)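 Rifampin Etest on clinical C. difficile isolates typed by HindIII REA, run per the strip manufacturer's instructions on brucella blood agar, with the MIC read from the strip.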

Clostridioides difficile [19] = experiment: Antimicrobial activity against rifaximin-resistant Clostridium difficile isolate 22 expressing RpoB H502N and R505K mutants by Etest; summary of the method: as §7
Clostridioides difficile [20] = experiment: Antimicrobial activity against Clostridium difficile isolate 25 by Etest; summary of the method: as §6
Clostridioides difficile [21] = experiment: Antimicrobial activity against Clostridium difficile isolate 28 by Etest; summary of the method: as §6
Clostridioides difficile [22] = experiment: Antimicrobial activity against Clostridium difficile isolate 35 by Etest; summary of the method: as §6
Clostridioides difficile [23] = experiment: Antimicrobial activity against Clostridium difficile isolate 40 by Etest; summary of the method: as §4
Clostridioides difficile [24] = experiment: Antimicrobial activity against Clostridium difficile isolate 41 by Etest; summary of the method: as §4
Clostridioides difficile [25] = experiment: Antimicrobial activity against Clostridium difficile isolate 43 by Etest; summary of the method: as §4
Clostridioides difficile [26] = experiment: Antimicrobial activity against Clostridium difficile isolate 44 by Etest; summary of the method: as §4
Clostridioides difficile [27] = experiment: Antimicrobial activity against Clostridium difficile isolate 54 by Etest; summary of the method: as §4
Clostridioides difficile [28] = experiment: Antimicrobial activity against Clostridium difficile isolate 55 by Etest; summary of the method: as §4
Clostridioides difficile [29] = experiment: Antimicrobial activity against Clostridium difficile isolate 61 by Etest; summary of the method: as §4
Clostridioides difficile [30] = experiment: Antimicrobial activity against Clostridium difficile isolate 62 by Etest; summary of the method: as §4
Clostridioides difficile [31] = experiment: Antimicrobial activity against Clostridium difficile isolate 63 by Etest; summary of the method: as §5
Clostridioides difficile [32] = experiment: Antimicrobial activity against rifaximin-resistant Clostridium difficile isolate 65 expressing RpoB H502N and R505K mutants by Etest; summary of the method: as §7
Clostridioides difficile [33] = experiment: Antimicrobial activity against rifaximin-resistant Clostridium difficile isolate 66 expressing RpoB D492N and R505K mutants by Etest; summary of the method: as §7
Clostridioides difficile [34] = experiment: Antimicrobial activity against rifaximin-resistant Clostridium difficile isolate 67 expressing RpoB H502N and R505K mutants by Etest; summary of the method: as §7
Clostridioides difficile [35] = experiment: Antimicrobial activity against rifaximin-resistant Clostridium difficile isolate 68 expressing RpoB H502Y mutant by Etest; summary of the method: as §7
Clostridioides difficile [36] = experiment: Antimicrobial activity against Clostridium difficile isolate 70 by Etest; summary of the method: as §5
Clostridioides difficile [37] = experiment: Antimicrobial activity against Clostridium difficile isolate 71 by Etest; summary of the method: as §5
Clostridioides difficile [38] = experiment: Antimicrobial activity against Clostridium difficile isolate 74 by Etest; summary of the method: as §5
Clostridioides difficile [39] = experiment: Antimicrobial activity against Clostridium difficile isolate 78 by Etest; summary of the method: as §5
Clostridioides difficile [40] = experiment: Antimicrobial activity against Clostridium difficile isolate 2 by agar dilution method
Summary of the method: (§8)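 MIC by CLSI reference agar dilution for anaerobes, with endpoints read per M11-A7 and C. difficile […] as control. Rifaximin was dissolved in methanol, diluted in 0.1 M phosphate buffer pH 7.4 plus 0.45% SDS, and tested at 0.0009–256 μg/ml. Rifampin was dissolved in methanol, diluted in water, and tested at 0.00001–256 μg/ml.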

Clostridioides difficile [41] = experiment: Antimicrobial activity against Clostridium difficile isolate 5 by agar dilution method; summary of the method: as §1
Clostridioides difficile [42] = experiment: Antimicrobial activity against rifaximin-resistant Clostridium difficile isolate 12 expressing RpoB H502N and R505K mutants by agar dilution method; summary of the method: as §3
Clostridioides difficile [43] = experiment: Antimicrobial activity against Clostridium difficile isolate 15 by agar dilution method; summary of the method: as §8
Clostridioides difficile [44] = experiment: Antimicrobial activity against rifaximin-resistant Clostridium difficile isolate 17 expressing RpoB H502N and I548M mutants by agar dilution method; summary of the method: as §3
Clostridioides difficile [45] = experiment: Antimicrobial activity against rifaximin-resistant Clostridium difficile isolate 21 expressing RpoB H502N and R505K mutants by agar dilution method; summary of the method: as §3
Clostridioides difficile [46] = experiment: Antimicrobial activity against rifaximin-resistant Clostridium difficile isolate 26 expressing RpoB R505K mutant by agar dilution method; summary of the method: as §3
Clostridioides difficile [47] = experiment: Antimicrobial activity against Clostridium difficile isolate 30 by agar dilution method; summary of the method: as §8
Clostridioides difficile [48] = experiment: Antimicrobial activity against Clostridium difficile isolate 33 by agar dilution method; summary of the method: as §8

Q: Which MIC (Clostridioides difficile [1]) does the source give for CO[C@H]1/C=C/O[C@@]2(C)Oc3c(C)c(O)c4c(O)c(c(/C=N/N5CCN(C)CC5)c(O)c4c3C2=O)NC(=O)/C(C)=C\C=C\[C@H](C)[C@H](O)[C@@H](C)[C@@H](O)[C@@H](C)[C@H](OC(C)=O)[C@@H]1C [RIFAMPIN] here?
A: 0.9 ng/mL (≈ 1.09 nM)

Q: And the MIC (Clostridioides difficile [2])?
A: 0.9 ng/mL (≈ 1.09 nM)

Q: What about the MIC (Clostridioides difficile [3]) of the same compound?
A: 1.9 ng/mL (≈ 2.31 nM)

Q: What about the MIC (Clostridioides difficile [4]) of the same compound?
A: 0.9 ng/mL (≈ 1.09 nM)

Q: And the MIC (Clostridioides difficile [5])?
A: 0.4 ng/mL (≈ 0.486 nM)

Q: And the MIC (Clostridioides difficile [6])?
A: > 256000 ng/mL

Q: And the MIC (Clostridioides difficile [7])?
A: > 256000 ng/mL

Q: What about the MIC (Clostridioides difficile [8]) of the same compound?
A: > 256000 ng/mL

Q: What about the MIC (Clostridioides difficile [9]) of the same compound?
A: 0.06 ng/mL (≈ 0.0729 nM)

Q: And the MIC (Clostridioides difficile [10])?
A: 0.06 ng/mL (≈ 0.0729 nM)

Q: And the MIC (Clostridioides difficile [11])?
A: 0.06 ng/mL (≈ 0.0729 nM)

Q: What about the MIC (Clostridioides difficile [12]) of the same compound?
A: 0.06 ng/mL (≈ 0.0729 nM)

Q: What about the MIC (Clostridioides difficile [13]) of the same compound?
A: < 2 ng/mL

Q: And the MIC (Clostridioides difficile [14])?
A: < 2 ng/mL

Q: And the MIC (Clostridioides difficile [15])?
A: < 2 ng/mL

Q: And the MIC (Clostridioides difficile [16])?
A: 3 ng/mL (≈ 3.65 nM)

Q: And the MIC (Clostridioides difficile [17])?
A: < 2 ng/mL

Q: And the MIC (Clostridioides difficile [18])?
A: > 32000 ng/mL

Q: And the MIC (Clostridioides difficile [19])?
A: > 32000 ng/mL

Q: What about the MIC (Clostridioides difficile [20]) of the same compound?
A: < 2 ng/mL

Q: What about the MIC (Clostridioides difficile [21]) of the same compound?
A: < 2 ng/mL

Q: And the MIC (Clostridioides difficile [22])?
A: < 2 ng/mL

Q: And the MIC (Clostridioides difficile [23])?
A: < 2 ng/mL

Q: And the MIC (Clostridioides difficile [24])?
A: < 2 ng/mL

Q: What about the MIC (Clostridioides difficile [25]) of the same compound?
A: < 2 ng/mL

Q: And the MIC (Clostridioides difficile [26])?
A: < 2 ng/mL

Q: And the MIC (Clostridioides difficile [27])?
A: < 2 ng/mL

Q: And the MIC (Clostridioides difficile [28])?
A: < 2 ng/mL

Q: And the MIC (Clostridioides difficile [29])?
A: < 2 ng/mL

Q: And the MIC (Clostridioides difficile [30])?
A: < 2 ng/mL

Q: And the MIC (Clostridioides difficile [31])?
A: < 2 ng/mL

Q: What about the MIC (Clostridioides difficile [32]) of the same compound?
A: > 32000 ng/mL

Q: What about the MIC (Clostridioides difficile [33]) of the same compound?
A: > 32000 ng/mL

Q: And the MIC (Clostridioides difficile [34])?
A: > 32000 ng/mL

Q: And the MIC (Clostridioides difficile [35])?
A: > 32000 ng/mL

Q: What about the MIC (Clostridioides difficile [36]) of the same compound?
A: < 2 ng/mL

Q: What about the MIC (Clostridioides difficile [37]) of the same compound?
A: < 2 ng/mL

Q: What about the MIC (Clostridioides difficile [38]) of the same compound?
A: < 2 ng/mL

Q: And the MIC (Clostridioides difficile [39])?
A: < 2 ng/mL

Q: And the MIC (Clostridioides difficile [40])?
A: 0.06 ng/mL (≈ 0.0729 nM)

Q: And the MIC (Clostridioides difficile [41])?
A: 0.06 ng/mL (≈ 0.0729 nM)

Q: And the MIC (Clostridioides difficile [42])?
A: > 256000 ng/mL

Q: What about the MIC (Clostridioides difficile [43]) of the same compound?
A: 0.9 ng/mL (≈ 1.09 nM)

Q: And the MIC (Clostridioides difficile [44])?
A: > 256000 ng/mL

Q: What about the MIC (Clostridioides difficile [45]) of the same compound?
A: > 256000 ng/mL

Q: And the MIC (Clostridioides difficile [46])?
A: 128000 ng/mL (≈ 156000 nM)

Q: What about the MIC (Clostridioides difficile [47]) of the same compound?
A: 0.9 ng/mL (≈ 1.09 nM)

Q: What about the MIC (Clostridioides difficile [48]) of the same compound?
A: 0.9 ng/mL (≈ 1.09 nM)
